According to paper PMC7115590 (European Journal of Medicinal Chemistry, 2012):

Key:
Cytotoxicity = format: cell-based; conditions: human, HepG 2.2.15 cells
[1] = test system: HBsAg (hepatitis B surface antigen) secretion; assay: Inhibition of HBsAg secretion in HepG 2.2.15 cells; format: cell-based; conditions: Hepatitis B virus, HepG2.2.15, read-out: HBsAg IC50
HBV DNA replication = assay: Inhibition of HBV DNA replication in HepG 2.2.15 cells; format: cell-based; conditions: Hepatitis B virus, HepG2.2.15, read-out: DNA replication IC50
Kunming mice = assay: Acute toxicity in mice, single oral dose, 14 days observation; format: in vivo; conditions: for No. of dead, 1–7 day / No. of dead, 8–14 day / Total death / mortality: 10 mice; for Body weight, 0 day: group average
Outline: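 Male and female Kunming mice (21 ± 2 g) were randomised into 4 groups of 10 (5 male + 5 female). Each group received one oral dose of test compound at 0, 50, 250 or 1250 mg/kg; the 0 group got the same volume of physiological saline. Mice had free food and water at 25 ± 1 °C on a 12-h light/dark cycle. Survival and body weight were recorded up to 14 days.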

| Compound | CC50 (Cytotoxicity) [µM] | IC50 [1] [µM] | IC50 (HBV DNA replication) [µM] | No. of dead, 1–7 day (Kunming mice; 50 mg/kg oral) | No. of dead, 8–14 day (Kunming mice; 50 mg/kg oral) | Total death (Kunming mice; 50 mg/kg oral) | mortality (Kunming mice; 50 mg/kg oral) | Body weight, 0 day (Kunming mice; 50 mg/kg oral) [g] | No. of dead, 1–7 day (Kunming mice; 250 mg/kg oral) | No. of dead, 8–14 day (Kunming mice; 250 mg/kg oral) | Total death (Kunming mice; 250 mg/kg oral) | mortality (Kunming mice; 250 mg/kg oral) | Body weight, 0 day (Kunming mice; 250 mg/kg oral) [g] | No. of dead, 1–7 day (Kunming mice; 1250 mg/kg oral) | No. of dead, 8–14 day (Kunming mice; 1250 mg/kg oral) | Total death (Kunming mice; 1250 mg/kg oral) | mortality (Kunming mice; 1250 mg/kg oral) | Body weight, 0 day (Kunming mice; 1250 mg/kg oral) [g] | survival and abnormality of mice up to 14 days post administration (Kunming mice; single oral dose at 50, 250 and 1250 mg/kg, Kunming mice of both genders) |
| --- | --- | --- | --- | --- | --- | --- | --- | --- | --- | --- | --- | --- | --- | --- | --- | --- | --- | --- | --- |
| CC(=O)[C@]1(O)CC[C@@]2(O)[C@]1(C)[C@H](OC(=O)/C=C(\C)C(C)C)C[C@@H]1[C@@]3(C)CC[C@H](O)CC3=CC[C@]12O [Compound 1, caudatin] | 245 | 143 | 40.6 | – | – | – | – | – | – | – | – | – | – | – | – | – | – | – | – |
| COc1cc(/C=C/C(=O)O[C@H]2CC[C@@]3(C)C(=CC[C@]4(O)[C@@H]3C[C@@H](OC(=O)/C=C(\C)C(C)C)[C@@]3(C)[C@]4(O)CC[C@@]3(O)C(C)=O)C2)cc(OC)c1OC [Compound 18, 3-O-(3,4,5-Trimethoxy)cinnamoyl caudatin] | – | – | – | 0 | 0 | 0/0 | 0/0 | 22.4 | 0 | 0 | 0/0 | 0/0 | 22.3 | 0 | 0 | 0/0 | 0/0 | 22.6 | no dies and abnormality were observed |
